Source: ChEMBL document CHEMBL4118097, “Selective Inhibitors of Dual Leucine Zipper Kinase (DLK, MAP3K12) with Activity in a Model of Alzheimer's Disease” (J Med Chem, 2017)

Tests used:
[1] = target: Ephrin type-A receptor 1 (Homo sapiens) (UniProt P21709); assay: Inhibition of recombinant GST-tagged human EphA1 cytoplasmic domain expressed in baculovirus expression system at 1 uM by FRET assay relative to control
Method in brief: (§1)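 Single-point screen at 1 μM compound in a 220-kinase panel run by Life Technologies (SelectScreen). Z′-LYTE format: phosphorylation of a labeled peptide substrate read by FRET. Values are reported as percent inhibition.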

[2] = target: D(1A) dopamine receptor (Homo sapiens) (UniProt P21728); assay: Binding affinity to recombinant full length human D1 dopamine receptor at 10 uM relative to control
Method in brief: (§2)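 Broad radioligand-binding and enzyme screening panel covering 42 targets (biogenic amine and neuropeptide receptors, ion channels, neurotransmitter transporters, acetylcholinesterase). Single test concentration of 10 μM. Results expressed as binding relative to control, with a hit defined as >50% of control.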

[3] = target: Megakaryocyte-associated tyrosine-protein kinase (Homo sapiens) (UniProt P42679); assay: Inhibition of recombinant full length His-tagged human Hyl cytoplasmic domain expressed in Escherichia coli at 1 uM by FRET relative to control
[4] = target: RAC-alpha serine/threonine-protein kinase (Homo sapiens) (UniProt P31749); assay: Inhibition of recombinant full length His-tagged human AKT1 expressed in baculovirus expression system at 1 uM by FRET assay relative to control
[5] = target: Ephrin type-A receptor 8 (Homo sapiens) (UniProt P29322); assay: Inhibition of recombinant GST-tagged human EphA8 cytoplasmic domain expressed in baculovirus expression system at 1 uM by FRET assay relative to control; method in brief: as §1
[6] = target: Homeodomain-interacting protein kinase 4 (Homo sapiens) (UniProt Q8NE63); assay: Inhibition of recombinant full length GST-tagged human HIPK4 expressed in baculovirus expression system at 1 uM by FRET relative to control
Method in brief: (§3)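 Single-concentration screen at 1 μM in Life Technologies SelectScreen, across a 220-kinase panel. Z′-LYTE format measures phosphorylation of a labeled peptide by FRET. Results are reported as percent inhibition.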

[7] = target: Endothelin-1 receptor (Homo sapiens) (UniProt P25101); assay: Binding affinity to recombinant human ETA receptor at 10 uM relative to control; method in brief: as §2
[8] = target: Proto-oncogene tyrosine-protein kinase receptor Ret (Homo sapiens) (UniProt P07949); assay: Inhibition of recombinant N-terminal GST-tagged human Ret cytoplasmic domain (658 to 1114 residues) expressed in baculovirus expression system at 1 uM by FRET assay relative to control; method in brief: as §3
[9] = target: Mitogen-activated protein kinase 13 (Homo sapiens) (UniProt O15264); assay: Inhibition of recombinant full length His-tagged human p38delta expressed in baculovirus expression system at 1 uM by FRET assay relative to control
Homo sapiens [10] = organism: Homo sapiens; assay: Binding affinity to BZD receptor (unknown origin) at 10 uM relative to control; method in brief: as §2
[11] = target: Focal adhesion kinase 1 (Homo sapiens) (UniProt Q05397); assay: Inhibition of recombinant full length GST-tagged human FAK expressed in baculovirus expression system at 1 uM by FRET assay relative to control; method in brief: as §3
[12] = target: Fibroblast growth factor receptor 4 (Homo sapiens) (UniProt P22455); assay: Inhibition of recombinant His-tagged human FGFR4 cytoplasmic domain expressed in baculovirus expression system at 1 uM by FRET assay relative to control; method in brief: as §1
[13] = target: Tyrosine-protein kinase JAK3 (Homo sapiens) (UniProt P52333); assay: Inhibition of recombinant GST-tagged human JAK3 catalytic domain (781 to 1124 residues) expressed in baculovirus expression system at 1 uM by FRET relative to control; method in brief: as §1
[14] = target: Dual specificity protein kinase CLK2 (Homo sapiens) (UniProt P49760); assay: Inhibition of recombinant GST-tagged human CLK2 catalytic domain(137 to 498 residues)expressed in baculovirus expression system at 1 uM by FRET assay relative to control
[15] = target: Serine/threonine-protein kinase 33 (Homo sapiens) (UniProt Q9BYT3); assay: Inhibition of recombinant full length His-tagged human STK33 expressed in baculovirus expression system at 1 uM by FRET assay relative to control
[16] = target: Protein kinase C alpha type (Homo sapiens) (UniProt P17252); assay: Inhibition of recombinant full length human PKCalpha expressed in baculovirus expression system at 1 uM by FRET assay relative to control
Homo sapiens [17] = organism: Homo sapiens; assay: Binding affinity to GABA-gated chloride channel (unknown origin) receptor at 10 uM relative to control; method in brief: as §2
[18] = target: Tyrosine-protein kinase TXK (Homo sapiens) (UniProt P42681); assay: Inhibition of recombinant N-terminal GST-tagged human TXK (260 to 527 residues) expressed in baculovirus expression system at 1 uM by FRET assay relative to control; method in brief: as §3
[19] = target: Dual specificity mitogen-activated protein kinase kinase 3 (Homo sapiens) (UniProt P46734); assay: Inhibition of recombinant full length GST-tagged human MEK3 expressed in baculovirus expression system at 1 uM by FRET assay relative to control; method in brief: as §3
[20] = target: Dual specificity protein kinase CLK1 (Homo sapiens) (UniProt P49759); assay: Inhibition of recombinant human GST-tagged CLK1 catalytic domain(129 to 484 residues)expressed in Escherichia coli at 1 uM by FRET assay relative to control
[21] = target: Calcium/calmodulin-dependent protein kinase kinase 2 (Homo sapiens) (UniProt Q96RR4); assay: Inhibition of recombinant full length GST-tagged human CAMKK2 expressed in baculovirus expression system at 1 uM by FRET assay relative to control; method in brief: as §3
[22] = target: Proto-oncogene tyrosine-protein kinase Src (Homo sapiens) (UniProt P12931); assay: Inhibition of recombinant full length C-terminal His-tagged human Src cytoplasmic domain expressed in baculovirus expression system at 1 uM by FRET assay relative to control; method in brief: as §3
[23] = target: Angiopoietin-1 receptor (Homo sapiens) (UniProt Q02763); assay: Inhibition of recombinant GST-tagged human Tie2 cytoplasmic domain (817 to 1101 residues) expressed in baculovirus expression system at 1 uM by FRET assay relative to control; method in brief: as §1
[24] = target: Interleukin-1 receptor-associated kinase 1 (Homo sapiens) (UniProt P51617); assay: Inhibition of recombinant GST-tagged human IRAK1 (194 to 712 residues) expressed in baculovirus expression system at 1 uM by FRET relative to control; method in brief: as §1
[25] = target: Cyclin-dependent kinase 5/CDK5 activator 1 (Homo sapiens) (UniProt Q00535+Q15078); assay: Inhibition of recombinant full length His/GST-tagged human CDK5/p25 expressed in baculovirus expression system at 1 uM by FRET assay relative to control
[26] = target: Serine/threonine-protein kinase D1 (Homo sapiens) (UniProt Q15139); assay: Inhibition of PKD1 (unknown origin) at 1 uM by FRET assay relative to control
[27] = target: Insulin receptor-related protein (Homo sapiens) (UniProt P14616); assay: Inhibition of recombinant GST-tagged human IRR cytoplasmic domain (944 to 1297 residues) expressed in baculovirus expression system at 1 uM by FRET relative to control; method in brief: as §1

Sequence of Dual specificity protein kinase CLK1 (Homo sapiens) (P49759 whole entry, looked up, the tested form may be a part): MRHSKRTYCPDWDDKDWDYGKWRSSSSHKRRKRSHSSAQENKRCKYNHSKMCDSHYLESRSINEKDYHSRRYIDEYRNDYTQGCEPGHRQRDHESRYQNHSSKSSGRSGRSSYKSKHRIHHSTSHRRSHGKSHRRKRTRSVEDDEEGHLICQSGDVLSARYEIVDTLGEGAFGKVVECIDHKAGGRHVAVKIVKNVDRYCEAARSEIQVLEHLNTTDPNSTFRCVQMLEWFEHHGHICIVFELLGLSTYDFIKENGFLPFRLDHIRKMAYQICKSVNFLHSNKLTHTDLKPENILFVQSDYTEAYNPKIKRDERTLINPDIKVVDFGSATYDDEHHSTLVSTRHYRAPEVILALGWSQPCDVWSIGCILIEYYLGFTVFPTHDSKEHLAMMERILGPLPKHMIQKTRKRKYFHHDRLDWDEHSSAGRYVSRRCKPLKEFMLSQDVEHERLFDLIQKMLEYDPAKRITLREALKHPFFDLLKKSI
Sequence of D(1A) dopamine receptor (Homo sapiens) (P21728 whole entry): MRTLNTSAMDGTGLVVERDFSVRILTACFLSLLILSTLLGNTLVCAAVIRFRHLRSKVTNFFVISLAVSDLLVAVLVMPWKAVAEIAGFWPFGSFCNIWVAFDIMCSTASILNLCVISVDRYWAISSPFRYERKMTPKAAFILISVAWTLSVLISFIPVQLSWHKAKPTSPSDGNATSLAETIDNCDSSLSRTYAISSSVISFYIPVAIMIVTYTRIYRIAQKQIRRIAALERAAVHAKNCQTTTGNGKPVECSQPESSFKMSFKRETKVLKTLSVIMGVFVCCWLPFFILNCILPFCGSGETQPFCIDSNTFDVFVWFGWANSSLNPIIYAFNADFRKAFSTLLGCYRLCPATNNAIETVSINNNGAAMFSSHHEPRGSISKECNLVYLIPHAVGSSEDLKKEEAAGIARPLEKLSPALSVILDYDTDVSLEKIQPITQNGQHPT
Sequence of Proto-oncogene tyrosine-protein kinase Src (Homo sapiens) (P12931 2-536 limits assumed): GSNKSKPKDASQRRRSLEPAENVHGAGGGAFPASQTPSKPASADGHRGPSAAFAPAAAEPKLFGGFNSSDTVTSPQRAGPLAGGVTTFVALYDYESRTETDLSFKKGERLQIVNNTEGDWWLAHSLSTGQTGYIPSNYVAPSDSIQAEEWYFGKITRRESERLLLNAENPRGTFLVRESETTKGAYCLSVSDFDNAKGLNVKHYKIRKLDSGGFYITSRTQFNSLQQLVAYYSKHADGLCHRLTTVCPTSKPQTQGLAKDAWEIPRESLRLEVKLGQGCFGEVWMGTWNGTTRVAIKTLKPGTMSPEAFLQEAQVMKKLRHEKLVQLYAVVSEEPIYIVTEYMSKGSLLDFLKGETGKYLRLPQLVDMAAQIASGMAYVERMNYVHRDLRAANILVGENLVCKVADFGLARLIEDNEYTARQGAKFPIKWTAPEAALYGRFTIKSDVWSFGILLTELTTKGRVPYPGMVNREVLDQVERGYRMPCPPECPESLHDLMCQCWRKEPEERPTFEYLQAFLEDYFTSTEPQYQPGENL
Sequence of Homeodomain-interacting protein kinase 4 (Homo sapiens) (Q8NE63 whole entry): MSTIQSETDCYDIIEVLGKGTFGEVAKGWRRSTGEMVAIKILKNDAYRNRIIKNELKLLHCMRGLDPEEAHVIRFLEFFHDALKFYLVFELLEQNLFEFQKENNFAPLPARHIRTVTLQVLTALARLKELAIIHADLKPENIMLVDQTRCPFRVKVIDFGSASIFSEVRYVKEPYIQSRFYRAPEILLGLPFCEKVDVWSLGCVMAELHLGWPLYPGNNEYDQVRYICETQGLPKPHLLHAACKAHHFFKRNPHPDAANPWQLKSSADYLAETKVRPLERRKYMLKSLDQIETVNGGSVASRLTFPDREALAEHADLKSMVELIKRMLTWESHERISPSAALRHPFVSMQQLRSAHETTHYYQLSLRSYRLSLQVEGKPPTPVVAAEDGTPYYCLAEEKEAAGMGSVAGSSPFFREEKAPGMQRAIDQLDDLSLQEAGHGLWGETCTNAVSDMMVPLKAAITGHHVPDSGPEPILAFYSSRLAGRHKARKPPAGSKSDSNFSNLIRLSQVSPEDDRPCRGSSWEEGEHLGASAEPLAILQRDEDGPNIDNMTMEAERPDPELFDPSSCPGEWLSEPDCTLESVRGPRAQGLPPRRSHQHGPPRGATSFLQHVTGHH
Sequence of Proto-oncogene tyrosine-protein kinase receptor Ret (Homo sapiens) (P07949 whole entry, the tested form may be a part): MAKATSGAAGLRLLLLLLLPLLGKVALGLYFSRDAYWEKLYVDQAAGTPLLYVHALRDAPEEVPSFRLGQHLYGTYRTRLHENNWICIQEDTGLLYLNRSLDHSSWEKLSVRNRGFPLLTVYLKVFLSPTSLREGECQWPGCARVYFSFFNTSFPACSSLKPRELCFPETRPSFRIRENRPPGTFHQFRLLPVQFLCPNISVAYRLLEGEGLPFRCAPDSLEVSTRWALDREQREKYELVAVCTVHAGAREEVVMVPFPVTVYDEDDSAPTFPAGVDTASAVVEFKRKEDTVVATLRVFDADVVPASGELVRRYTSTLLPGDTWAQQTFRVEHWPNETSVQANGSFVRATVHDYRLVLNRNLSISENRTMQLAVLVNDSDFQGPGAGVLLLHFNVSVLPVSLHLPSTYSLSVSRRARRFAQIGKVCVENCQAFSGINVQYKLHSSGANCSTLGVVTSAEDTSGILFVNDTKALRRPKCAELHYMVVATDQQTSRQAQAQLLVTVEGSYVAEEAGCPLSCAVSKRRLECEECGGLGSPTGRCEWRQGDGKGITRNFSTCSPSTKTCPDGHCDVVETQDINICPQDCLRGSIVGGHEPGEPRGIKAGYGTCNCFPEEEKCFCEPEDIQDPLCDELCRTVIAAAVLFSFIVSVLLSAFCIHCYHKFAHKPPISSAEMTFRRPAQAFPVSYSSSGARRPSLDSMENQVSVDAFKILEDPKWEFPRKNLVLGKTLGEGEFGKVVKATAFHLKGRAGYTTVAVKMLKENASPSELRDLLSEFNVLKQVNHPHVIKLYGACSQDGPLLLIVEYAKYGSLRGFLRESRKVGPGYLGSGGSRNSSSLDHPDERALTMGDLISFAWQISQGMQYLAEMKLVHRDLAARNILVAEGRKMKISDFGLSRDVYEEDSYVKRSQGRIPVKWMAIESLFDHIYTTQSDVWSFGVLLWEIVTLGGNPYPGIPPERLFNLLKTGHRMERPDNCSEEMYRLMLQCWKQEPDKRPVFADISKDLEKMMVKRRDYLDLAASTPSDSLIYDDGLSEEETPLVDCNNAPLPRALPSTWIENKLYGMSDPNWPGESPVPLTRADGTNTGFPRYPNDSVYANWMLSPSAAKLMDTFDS
Sequence of Tyrosine-protein kinase JAK3 (Homo sapiens) (P52333 whole entry, the tested form may be a part): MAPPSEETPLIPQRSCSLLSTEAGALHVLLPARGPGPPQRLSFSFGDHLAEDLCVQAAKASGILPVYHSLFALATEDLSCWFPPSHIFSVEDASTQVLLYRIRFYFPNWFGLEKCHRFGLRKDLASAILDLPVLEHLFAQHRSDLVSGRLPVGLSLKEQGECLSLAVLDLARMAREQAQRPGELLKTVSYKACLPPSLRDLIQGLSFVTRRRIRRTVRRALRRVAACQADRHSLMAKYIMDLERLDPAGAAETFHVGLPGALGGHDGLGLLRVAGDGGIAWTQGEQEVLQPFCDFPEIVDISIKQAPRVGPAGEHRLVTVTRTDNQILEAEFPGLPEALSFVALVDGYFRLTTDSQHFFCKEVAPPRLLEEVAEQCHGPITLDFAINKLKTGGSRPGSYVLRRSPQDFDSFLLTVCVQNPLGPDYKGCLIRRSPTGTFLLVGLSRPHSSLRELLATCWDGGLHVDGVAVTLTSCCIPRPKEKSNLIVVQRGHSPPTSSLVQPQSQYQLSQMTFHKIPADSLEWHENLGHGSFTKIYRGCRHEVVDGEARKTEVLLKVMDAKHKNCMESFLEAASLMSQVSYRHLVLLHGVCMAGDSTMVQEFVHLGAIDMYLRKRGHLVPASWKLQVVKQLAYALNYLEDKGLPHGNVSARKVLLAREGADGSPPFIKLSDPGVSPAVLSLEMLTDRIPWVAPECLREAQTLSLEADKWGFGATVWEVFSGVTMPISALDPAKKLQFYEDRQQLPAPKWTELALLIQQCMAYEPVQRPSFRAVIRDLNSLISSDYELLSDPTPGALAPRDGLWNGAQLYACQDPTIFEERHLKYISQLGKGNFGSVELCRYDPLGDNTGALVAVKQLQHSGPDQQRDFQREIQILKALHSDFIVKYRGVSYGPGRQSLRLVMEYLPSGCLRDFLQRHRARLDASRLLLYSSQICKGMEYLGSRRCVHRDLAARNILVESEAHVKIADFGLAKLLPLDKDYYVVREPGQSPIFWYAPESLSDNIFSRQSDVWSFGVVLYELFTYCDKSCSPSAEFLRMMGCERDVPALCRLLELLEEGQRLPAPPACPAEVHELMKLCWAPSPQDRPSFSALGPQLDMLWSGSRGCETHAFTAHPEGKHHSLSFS
Sequence of Calcium/calmodulin-dependent protein kinase kinase 2 (Homo sapiens) (Q96RR4 2-588 limits assumed): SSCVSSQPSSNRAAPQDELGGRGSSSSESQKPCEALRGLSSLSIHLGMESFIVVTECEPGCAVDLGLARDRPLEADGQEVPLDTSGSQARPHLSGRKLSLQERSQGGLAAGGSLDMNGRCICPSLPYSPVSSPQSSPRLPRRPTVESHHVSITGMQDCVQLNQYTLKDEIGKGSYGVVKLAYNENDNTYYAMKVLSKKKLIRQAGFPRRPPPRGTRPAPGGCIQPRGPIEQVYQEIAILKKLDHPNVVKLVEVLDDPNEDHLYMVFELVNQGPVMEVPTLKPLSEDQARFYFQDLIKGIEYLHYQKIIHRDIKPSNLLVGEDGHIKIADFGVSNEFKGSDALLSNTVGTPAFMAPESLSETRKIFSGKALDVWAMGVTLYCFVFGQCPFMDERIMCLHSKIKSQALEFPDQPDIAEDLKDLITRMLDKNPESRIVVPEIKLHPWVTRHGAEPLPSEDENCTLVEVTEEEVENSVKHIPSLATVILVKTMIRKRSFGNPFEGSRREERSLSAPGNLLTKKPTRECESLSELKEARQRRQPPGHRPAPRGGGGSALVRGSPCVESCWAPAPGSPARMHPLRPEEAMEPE

SMILES	inhibition [1] [%]	Activity [2] [%]	inhibition [3] [%]	inhibition [4] [%]	inhibition [5] [%]	inhibition [6] [%]	Activity [7] [%]	inhibition [8] [%]	inhibition [9] [%]	Activity (Homo sapiens [10]) [%]	inhibition [11] [%]	inhibition [12] [%]	inhibition [13] [%]	inhibition [14] [%]	inhibition [15] [%]	inhibition [16] [%]	Activity (Homo sapiens [17]) [%]	inhibition [18] [%]	inhibition [19] [%]	inhibition [20] [%]	further results
CC(C)n1nc(-c2cnc(N)c(OC(F)(F)F)c2)cc1[C@H]1[C@@H]2CN(C3COC3)C[C@@H]21	13.5	> 50	7.5	1.7	8.7	40.7	> 50	9.1	10.5	> 50	11.1	1.2	21.9	17.6	2.4	30.3	> 50	4.7	3.6	1.8	inhibition [21]: 1.5%; inhibition [22]: 23.8%; inhibition [23]: 13.7%; inhibition [24]: 8%; inhibition [25]: -0.8%; inhibition [26]: 20%; inhibition [27]: 32.7%
Nc1ncc(-c2cc([C@H]3[C@@H]4CN(C5COC5)C[C@@H]43)n(CC3CC3)n2)cc1C(F)(F)F	30.8	> 50	0.1	-0.4	18.6	6.8	> 50	17.7	3.8	> 50	10.4	6.3	24.6	0.3	2.8	22.4	> 50	25.6	-2.7	2.1	inhibition [21]: 8.7%; inhibition [22]: 22%; inhibition [23]: 4.6%; inhibition [24]: -6.1%; inhibition [25]: 9.6%; inhibition [26]: 10%; inhibition [27]: 15.9%
